The source of these data is PubChem BioAssay.

A short description of experiment [1]: HUVEC growth inhibition – cell-based, human, primary screen (AID 575).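 Note: 100% = median of untreated cell wells with 0.1% DMSO on each plate.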 As to conditions: HUVEC proliferation, CellTiter-Glo luminescence, 72 h; at 10 µM; stronger effect = lower value. In short, it runs like this: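 Assay system: primary human umbilical vein endothelial cells / Buffer or medium: endothelial basal medium with 2% FBS plus growth supplements / Compound dosing: one dose, 10 µM final, 0.1% DMSO / Timing: 72 h treatment at 37 °C / Signal: CTG luminescence / Benchmarks: 32 DMSO-only cell-control wells (high), 32 MePR drug-control wells (low) per plate / Plate: collagen-coated 384-well format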
On the technique in general: Cellular ATP, detected with luciferase, serves as a proxy for viable cell number.

Experiment [2] can be described thus: H69AR cell proliferation blockers – human, duplicate replicates, primary screen (AID 580;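 active = viability at or under a set limit in both replicates, limit being median viability minus 3 SD, cut at about 48% in these data, passing the limit was not always enough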;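 note: 100% = mean luminescence of untreated wells and 0% = no signal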). As to conditions: H69AR lung tumor cells viability, ATP luminescence, 72 h; at 10 µM; stronger effect = lower value.
Experiment [3] in a line: MRP1 drug-resistance reversers in H69AR cells – cell-based, doxorubicin co-treatment, pilot screen (AID 601;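 active = viability loss from added drug above about 55%, and viability with drug at most 40%, in both replicates, limit read from the data, passing the limit was not always enough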). As to conditions: CellTiter-Glo, 72 h, at 10 µM; for differential viability (reversal): stronger effect = higher value.
Experiment [4] in a line: yeast transport mutant growth inhibition pilot in 384-well plates, post-Golgi transport modulator project (AID 636; in the data active = inhibition above about 31%). As to conditions: absorbance 615 nm, about 18 h, stronger effect = higher value.
Experiment [5] can be described thus: growth suppression of yeast trafficking mutant, preliminary HTS, modulators of trafficking downstream of Golgi apparatus project, 1536-format plate, OD 615 nm (AID 637; in the data active = inhibition above about 30%). The following applies: yeast transport mutant growth, absorbance 615 nm, 18 h; stronger effect = higher value.
Setting [6] is: H69AR cells + 2 uM doxorubicin, measured here: viability with 2 uM doxorubicin, stronger effect = lower value.
Where [7] appears, read: H69AR cells, compound alone cytotoxicity.

Calls of active or inactive are those of the source.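 Rule for the calls, unless noted: active = viability at or below 30% in both replicate assays; inconclusive = viability at or below 30% in just one of the two assays; inactive = the rest.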

As usually defined, the viability is a read-out of living cells in per cent, often relative to untreated cells. One may read the inhibition as the change of the read-out against control, counted positive when it falls.

Consider `CCc1ccc(CCC(=O)Nc2ccc(C)c(C)c2)o1`, for which the viability in experiment [1] was 102% (inactive); in experiment [2], 95.1% (inactive); in experiment [3] (setting [6]) it was 87.9%; in experiment [3] (setting [7]), 95.1%. Also, in experiment [3] (H69AR cells + 2 uM doxorubicin), the differential viability (reversal) is 7.16% (inactive). Besides, the inhibition in experiment [4] is -8.4% (inactive); in experiment [5], -3.65% (inactive).
Take `O=C(NC1CCCCC1)C1CCCN1C(=O)NCc1ccccc1` (centres undefined): the viability in experiment [1] was 101% (inactive); in experiment [2], 102% (inactive); in experiment [3] (setting [6]), 104%; in experiment [3] (setting [7]), 102%. For the same molecule, the differential viability (reversal) in experiment [3] (H69AR cells + 2 uM doxorubicin) was -1.87% (inactive). The figures for the inhibition in experiment [4] and in experiment [5] were -4.93% (inactive) and -3.17% (inactive), respectively.
Consider `Cc1c(NC(=O)c2cnn3c2NC(c2ccco2)CC3C(F)(F)F)c(=O)n(-c2ccccc2)n1C` (centres undefined), for which the viability in experiment [1] is 81.5% (inactive); in experiment [2], 103% (inactive); in experiment [3] (setting [6]), 87%; in experiment [3] (setting [7]), 103%. Besides, in experiment [3] (H69AR cells + 2 uM doxorubicin), the differential viability (reversal) is 15.8% (inactive). Besides, the inhibition in experiment [4] is -2.47% (inactive); in experiment [5], 3.65% (inactive).
Take `Nc1cc(C(=O)O)ccc1Nc1ccccc1`: the viability in experiment [1] is 86.8% (inactive); in experiment [2] it was 111% (inactive); in experiment [3] (setting [6]), 99.8%; in experiment [3] (setting [7]), 111%. The differential viability (reversal) in experiment [3] (H69AR cells + 2 uM doxorubicin) is 11.5% (inactive). For the same molecule, the inhibition in experiment [4] was -5.06% (inactive); in experiment [5] it was 2.38% (inactive).
With `Cc1nc(SCC(=O)CC(=O)OC(C)C)c(C#N)c(C)c1C`, the viability in experiment [1] was 99.8% (inactive); in experiment [2], 95% (inactive); in experiment [3] (setting [6]), 88.7%; in experiment [3] (setting [7]) it was 95%. The differential viability (reversal) in experiment [3] (H69AR cells + 2 uM doxorubicin) was 6.36% (inactive). In addition, the results for the inhibition in experiment [4] and in experiment [5] were -2.8% (inactive) and 3.33% (inactive), respectively.
For `Cc1cc(NC(=O)c2ccc(Cl)cc2)no1`, the viability in experiment [1] was 96.1% (inactive); in experiment [2] it was 87.5% (inactive); in experiment [3] (setting [6]), 81.7%; in experiment [3] (setting [7]), 87.5%. Besides, in experiment [3] (H69AR cells + 2 uM doxorubicin), the differential viability (reversal) was 5.82% (inactive). In addition, the inhibition in experiment [4] was 2.86% (inactive); in experiment [5], 18.2% (inactive).
`Cc1cc(/N=C/N(C)C)on1`: the viability is 82.4% (inactive) in experiment [1], 93.7% (inactive) in experiment [2], 81.7% in experiment [3] (setting [6]) and 93.7% in experiment [3] (setting [7]). The differential viability (reversal) in experiment [3] (H69AR cells + 2 uM doxorubicin) was 12% (inactive). Moreover, the values for the inhibition in experiment [4] and in experiment [5] were -4.94% (inactive) and 2.06% (inactive), respectively.
Take `O=c1nc(N2CCCC2)nc(Nc2ccccc2)[nH]1`: the viability was 100% (inactive) in experiment [1], 83.7% (inactive) in experiment [2], 87% in experiment [3] (setting [6]) and 83.7% in experiment [3] (setting [7]). Besides, the differential viability (reversal) in experiment [3] (H69AR cells + 2 uM doxorubicin) was -3.31% (inactive). Also, the figures for the inhibition in experiment [4] and in experiment [5] were -2.47% (inactive) and -4.92% (inactive), respectively.
In the case of `O=C(O)Cn1nc2ccccc2n1`, the viability in experiment [1] is 108% (inactive); in experiment [2] it was 93.9% (inactive); in experiment [3] (setting [6]), 90.3%; in experiment [3] (setting [7]) it was 93.9%. Besides, the differential viability (reversal) in experiment [3] (H69AR cells + 2 uM doxorubicin) is 3.65% (inactive). Further, the inhibition in experiment [4] is -4% (inactive); in experiment [5], 8.73% (inactive).
In the case of `O=C(O)CCc1ccc(-c2ccccc2)n1CC(=O)O`, the viability was 88.9% (inactive) in experiment [1], 93% (inactive) in experiment [2], 91.1% in experiment [3] (setting [6]) and 93% in experiment [3] (setting [7]). Besides, the differential viability (reversal) in experiment [3] (H69AR cells + 2 uM doxorubicin) is 1.87% (inactive). The inhibition is -1.43% (inactive) in experiment [4] and 12.5% (inactive) in experiment [5].
`COc1cccc(N2CCN(c3ncnc4c3[nH]c3ccc(F)cc34)CC2C)c1` (centres undefined): the viability in experiment [1] is 2.17% (active); in experiment [2], 3.55% (active); in experiment [3] (setting [6]), 4.56%; in experiment [3] (setting [7]), 3.55%. Besides, the differential viability (reversal) in experiment [3] (H69AR cells + 2 uM doxorubicin) was -1.01% (inactive). In addition, the inhibition was 71% (active) in experiment [4] and 29.6% (inactive) in experiment [5].
For `COc1cccc(C(=O)CSc2nnc(COc3cccc4cccnc34)o2)c1`, the viability was 90.3% (inactive) in experiment [1], 81% (inactive) in experiment [2], 83.7% in experiment [3] (setting [6]) and 81% in experiment [3] (setting [7]). For the same molecule, in experiment [3] (H69AR cells + 2 uM doxorubicin), the differential viability (reversal) is -2.74% (inactive). Further, the inhibition in experiment [4] was 4.87% (inactive); in experiment [5] it was -7.94% (inactive).
For the molecule `O=C(c1cnn2c1NC(c1ccco1)CC2C(F)(F)F)N1CCN(c2cccc(Cl)c2)CC1` (centres undefined), the viability in experiment [1] was 48.7% (inactive); in experiment [2], 9.38% (active); in experiment [3] (setting [6]) it was 70.8%; in experiment [3] (setting [7]), 9.38%. Moreover, the differential viability (reversal) in experiment [3] (H69AR cells + 2 uM doxorubicin) is -61.4% (inactive). The inhibition was -6% (inactive) in experiment [4] and -2.22% (inactive) in experiment [5].
On to `COC(=O)c1c(N)sc(C(=O)N2CCOCC2)c1C`, for which the viability in experiment [1] was 95.2% (inactive); in experiment [2] it was 97.7% (inactive); in experiment [3] (setting [6]), 91%; in experiment [3] (setting [7]), 97.7%. Also, the differential viability (reversal) in experiment [3] (H69AR cells + 2 uM doxorubicin) is 6.62% (inactive). The figures for the inhibition in experiment [4] and in experiment [5] were -0.4% (inactive) and -5.87% (inactive), respectively.
As to `CCc1c(C)nc(N)n2c(SCC(=O)N3CCCc4ccccc43)nnc12`, the viability was 107% (inactive) in experiment [1], 100% (inactive) in experiment [2], 89.1% in experiment [3] (setting [6]) and 100% in experiment [3] (setting [7]). Moreover, the differential viability (reversal) in experiment [3] (H69AR cells + 2 uM doxorubicin) is 11.3% (inactive). Further, the inhibition in experiment [4] is -3.29% (inactive); in experiment [5] it was -0.32% (inactive).
With `O=C(c1ccco1)N1CCN(CC(=O)N(C2CCCCC2)C2CCS(=O)(=O)C2)CC1` (centres undefined), the viability in experiment [1] is 94% (inactive); in experiment [2], 93.5% (inactive); in experiment [3] (setting [6]), 97.6%; in experiment [3] (setting [7]) it was 93.5%. The differential viability (reversal) in experiment [3] (H69AR cells + 2 uM doxorubicin) was -4.1% (inactive). Moreover, the inhibition is -4.81% (inactive) in experiment [4] and -3.17% (inactive) in experiment [5].
As to `CCOC(=O)c1cc2c(=O)n3cccc(C)c3nc2n(CCOC)c1=NC(=O)c1ccncc1`, the viability was 104% (inactive) in experiment [1], 82.6% (inactive) in experiment [2], 92.6% in experiment [3] (setting [6]) and 82.6% in experiment [3] (setting [7]). Besides, the differential viability (reversal) in experiment [3] (H69AR cells + 2 uM doxorubicin) is -10.1% (inactive). Further, the inhibition in experiment [4] was -4.13% (inactive); in experiment [5] it was 3.33% (inactive).
For `CCOc1ccc(N2CC(C(=O)Nc3ccc(F)cc3F)CC2=O)cc1` (centres undefined), the viability is 110% (inactive) in experiment [1], 111% (inactive) in experiment [2], 90.9% in experiment [3] (setting [6]) and 111% in experiment [3] (setting [7]). Also, the differential viability (reversal) in experiment [3] (H69AR cells + 2 uM doxorubicin) was 19.7% (inactive). In addition, the inhibition was -0.26% (inactive) in experiment [4] and -5.08% (inactive) in experiment [5].
For `O=C(Nc1ncnc2sc3c(c12)CCCCC3)c1ccco1`, the viability was 91.5% (inactive) in experiment [1], 73.8% (inactive) in experiment [2], 74.5% in experiment [3] (setting [6]) and 73.8% in experiment [3] (setting [7]). Further, the differential viability (reversal) in experiment [3] (H69AR cells + 2 uM doxorubicin) was -0.73% (inactive). Besides, the inhibition in experiment [4] is -2.08% (inactive); in experiment [5] it was 3.65% (inactive).
As to `O=C1CC(C(=O)Nc2ccc(Br)cc2)C2(CCCC2)O1` (centres undefined), the viability was 109% (inactive) in experiment [1], 101% (inactive) in experiment [2], 93.1% in experiment [3] (setting [6]) and 101% in experiment [3] (setting [7]). In experiment [3] (H69AR cells + 2 uM doxorubicin), the differential viability (reversal) was 8.19% (inactive). The inhibition is -4% (inactive) in experiment [4] and -1.75% (inactive) in experiment [5].
As for `CCOC(=O)C1=C(C)N(C)C(C)=C(C(=O)OCC)C1c1cccnc1`, the viability in experiment [1] was 97.5% (inactive); in experiment [2], 92.4% (inactive); in experiment [3] (setting [6]), 91.5%; in experiment [3] (setting [7]) it was 92.4%. The differential viability (reversal) in experiment [3] (H69AR cells + 2 uM doxorubicin) is 0.9% (inactive). The results for the inhibition in experiment [4] and in experiment [5] were 0.79% (inactive) and -1.75% (inactive), respectively.
On to `CS(=O)(=O)N(CC(=O)N1CCN(c2cccc(Cl)c2)CC1)C1CCCCC1`, for which the viability in experiment [1] was 80.6% (inactive); in experiment [2], 79.6% (inactive); in experiment [3] (setting [6]), 87.1%; in experiment [3] (setting [7]), 79.6%. Besides, the differential viability (reversal) in experiment [3] (H69AR cells + 2 uM doxorubicin) is -7.54% (inactive). The inhibition in experiment [4] was -4.29% (inactive); in experiment [5], -7.78% (inactive).
